Measured values from ChEMBL document CHEMBL1134666, “Design, synthesis, and biological evaluation of novel nucleoside and nucleotide analogues as agents against DNA viruses and/or retroviruses” (J Med Chem, 2001).

Key:
[1] = substrate: Nc1ncnc2c1ncn2[C@@H]1O[C@H](COP(=O)(O)O)[C@@H](OP(=O)(O)COCCn2cnc3ncnc(N)c32)[C@H]1O; test: (§1) Michaelis rate constant is determined by the Lineweaver and Burk method against adenosine deaminase
Procedure, shortened: (§2)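 Reaction velocity measured as µmol/min per mg enzyme across substrate concentrations.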

[2] = substrate: COC1=C(OC)/C(=C/COP(=O)(O)OC[C@H]2O[C@@H](n3cnc4c(N)ncnc43)[C@H](O)[C@@H]2OP(=O)(O)COCCn2cnc3ncnc(N)c32)OC1=O; test: as §1; procedure, shortened: as §2
[3] = substrate: COC1=C(OC)/C(=C/COP(=O)(O)COCCn2cnc3c(N)ncnc32)OC1=O; test: as §1; procedure, shortened: as §2
[4] = substrate: Nc1ncnc2ncn(COCCO)c12; test: as §1; procedure, shortened: as §2
[5] = substrate: Nc1ncnc2ncn(CCOCP(=O)(O)O)c12; test: as §1; procedure, shortened: as §2
[6] = substrate: Nc1ncnc2c1ncn2[C@@H]1O[C@H](COP(=O)(O)O)[C@@H](OP(=O)(O)COCCn2cnc3ncnc(N)c32)[C@H]1O; test: (§3) Michaelis rate constant is determined by the Lineweaver and Burk method against PRPP synthetase
Procedure, shortened: (§4)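 PRPP synthetase reaction in 10.0 mM potassium phosphate buffer (pH 8.0) with 5.0 mM MgCl₂, 2.5 mM PRPP, 0.04 unit enzyme and AMP or test nucleotide. Reactions ran linearly and were stopped with MeOH after 4 h. Diphosphate or ATP formation was analysed by anion-exchange HPLC. Inhibition was measured at different AMP concentrations plus inhibitor, with 0.002 unit enzyme, 37 °C, 15 min, ATP formation followed by HPLC.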

[7] = substrate: Nc1ncnc2ncn(CCOCP(=O)(O)O)c12; test: as §3; procedure, shortened: as §4
[8] = substrate: Nc1nc(O)c2c(ncn2COCCO)n1; conditions: herpes simplex virus
[9] = substrate: Nc1ncnc2ncn(COCCO)c12; conditions: herpes simplex virus
[10] = substrate: Nc1ncnc2c1ncn2COCCO; conditions: herpes simplex virus
[11] = substrate: Nc1ncnc2c1ncn2[C@@H]1O[C@H](CO)[C@@H](O)[C@@H]1O; conditions: herpes simplex virus
[12] = substrate: Nc1nc(O)c2c(ncn2COCCO)n1; conditions: Chlorocebus sabaeus; Vero
[13] = substrate: Nc1nc2c(ncn2COCCO)c(=O)[nH]1; conditions: Chlorocebus sabaeus; Vero

B1: Adenosine deaminase (Bos taurus), P56658 (protein)
chain: MAQTPAFNKPKVELHVHLDGAIKPETILYYGRKRGIALPADTPEELQNIIGMDKPLSLPEFLAKFDYYMPAIAGCREAVKRIAYEFVEMKAKDGVVYVEVRYSPHLLANSKVEPIPWNQAEGDLTPDEVVSLVNQGLQEGERDFGVKVRSILCCMRHQPSWSSEVVELCKKYREQTVVAIDLAGDETIEGSSLFPGHVKAYAEAVKSGVHRTVHAGEVGSANVVKEAVDTLKTERLGHGYHTLEDATLYNRLRQENMHFEVCPWSSYLTGAWKPDTEHPVVRFKNDQVNYSLNTDDPLIFKSTLDTDYQMTKNEMGFTEEEFKRLNINAAKSSFLPEDEKKELLDLLYKAYGMPSPASAEQCL
[1]
  Km: 160 µM
[2]
  Km: 640 µM
[3]
  Km: > 800 µM
[4]
  Km: 200 µM
[5]
  Km: > 800 µM

B2: Phosphoribosyl pyrophosphate synthase-associated protein 2 (Homo sapiens), O60256 (protein)
chain: MFCVTPPELETKMNITKGGLVLFSANSNSSCMELSKKIAERLGVEMGKVQVYQEPNRETRVQIQESVRGKDVFIIQTVSKDVNTTIMELLIMVYACKTSCAKSIIGVIPYFPYSKQCKMRKRGSIVSKLLASMMCKAGLTHLITMDLHQKEIQGFFNIPVDNLRASPFLLQYIQEEIPDYRNAVIVAKSPASAKRAQSFAERLRLGIAVIHGEAQDAESDLVDGRHSPPMVRSVAAIHPSLEIPMLIPKEKPPITVVGDVGGRIAIIVDDIIDDVDSFLAAAETLKERGAYKIFVMATHGLLSSDAPRRIEESAIDEVVVTNTIPHEVQKLQCPKIKTVDISMILSEAIRRIHNGESMSYLFRNIGLDD
[6]
  Km: 570 µM
[7]
  Km: 4800 µM

B3: Thymidine kinase, cytosolic (Homo sapiens), P04183 (protein)
chain: MSCINLPTVLPGSPSKTRGQIQVILGPMFSGKSTELMRRVRRFQIAQYKCLVIKYAKDTRYSSSFCTHDRNTMEALPACLLRDVAQEALGVAVIGIDEGQFFPDIVEFCEAMANAGKTVIVAALDGTFQRKPFGAILNLVPLAESVVKLTAVCMECFREAAYTKRLGTEKEVEVIGGADKYHSVCRLCYFKKASGQPAGPDNKENCPVPGKPGEAVAARKLFAPQQILQCSPAN
[8]
  Km: 12.8 µM
[9]
  Km: 30 µM
[10]
  Km: 2 µM
[11]
  Km: 1.5 µM
[12]
  Km: 18.3 µM
[13]
  Km: 2.2 µM
